Results reported in ChEMBL document CHEMBL3580617, “Discovery of Benzimidazole CYP11B2 Inhibitors with in Vivo Activity in Rhesus Monkeys” (ACS Med Chem Lett, 2015).

What was measured:
[1] = biological target: T1, Steroid 17-alpha-hydroxylase/17,20 lyase (Homo sapiens, UniProt P05093); assay: Inhibition of human CYP17 expressed in COS7 cells incubated for 1 hr before 17-hydroxypregnenolone substrate addition by EIA method; format: cell-based, COS-7
T1 sequence (P05093 whole entry): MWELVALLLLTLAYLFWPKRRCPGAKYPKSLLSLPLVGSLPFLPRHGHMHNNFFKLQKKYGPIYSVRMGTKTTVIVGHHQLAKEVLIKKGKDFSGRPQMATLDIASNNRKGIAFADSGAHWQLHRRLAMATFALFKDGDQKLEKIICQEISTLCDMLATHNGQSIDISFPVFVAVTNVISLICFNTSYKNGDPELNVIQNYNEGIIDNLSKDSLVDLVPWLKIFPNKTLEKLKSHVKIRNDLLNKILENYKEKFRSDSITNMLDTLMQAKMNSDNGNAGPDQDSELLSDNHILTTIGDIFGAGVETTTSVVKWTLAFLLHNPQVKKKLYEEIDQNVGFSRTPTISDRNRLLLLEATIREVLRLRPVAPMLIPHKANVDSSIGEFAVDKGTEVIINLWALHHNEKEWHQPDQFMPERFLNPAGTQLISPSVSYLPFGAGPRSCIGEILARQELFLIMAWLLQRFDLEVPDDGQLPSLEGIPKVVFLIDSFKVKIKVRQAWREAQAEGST

[2] = Fraction unbound in rat plasma at […] incubated for 4 hrs by equilibrium dialysis and LC/MS method; format: ADME, cell-free
[3] = Intrinsic clearance in rat liver microsomes at […] incubated for 10 mins before NADPH addition by LC/MS method; format: ADME; conditions: read-out: CLH
[4] = Oral bioavailability in Sprague-Dawley rat at 2 mg/kg by LC-MS/MS method; format: ADME, organism-based; conditions: in vivo
In short: (§1)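 In the rat pharmacokinetic study, AUC was normalized for dose (μM·h·kg/mg), plasma clearance was expressed in mL/min/kg, and oral bioavailability was calculated.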

Rattus norvegicus = assay: Dose normalized AUC in Sprague-Dawley rat at 2 mg/kg, po or 1 mg/kg, iv by LC-MS/MS method; format: ADME, organism-based; conditions: in vivo; in short: as §1
[5] = Plasma clearance in Sprague-Dawley rat at 2 mg/kg, po or 1 mg/kg, iv by LC-MS/MS method; format: ADME, organism-based; in short: as §1
Steroid 21-hydroxylase = biological target: T2, Steroid 21-hydroxylase (Homo sapiens, UniProt P08686); assay: Inhibition of human CYP21 expressed in COS7 cells incubated for 1 hr before […] substrate addition by HTRF-based assay; format: cell-based, COS-7
T2 sequence (P08686 whole entry): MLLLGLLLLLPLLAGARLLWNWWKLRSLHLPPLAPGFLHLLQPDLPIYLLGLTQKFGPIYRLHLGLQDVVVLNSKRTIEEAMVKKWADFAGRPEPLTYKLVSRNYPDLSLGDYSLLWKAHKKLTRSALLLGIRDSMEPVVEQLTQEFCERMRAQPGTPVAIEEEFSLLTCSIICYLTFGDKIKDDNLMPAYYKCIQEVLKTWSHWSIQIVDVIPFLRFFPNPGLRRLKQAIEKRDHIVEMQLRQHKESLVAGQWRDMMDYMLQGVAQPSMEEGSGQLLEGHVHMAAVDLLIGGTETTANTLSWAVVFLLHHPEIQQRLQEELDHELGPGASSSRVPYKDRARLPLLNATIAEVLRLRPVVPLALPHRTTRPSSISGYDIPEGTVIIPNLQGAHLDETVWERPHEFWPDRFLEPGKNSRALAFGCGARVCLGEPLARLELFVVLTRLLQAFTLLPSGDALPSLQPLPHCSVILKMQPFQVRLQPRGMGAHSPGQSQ

Cytochrome P450 3A4 = Cytochrome P450 3A4 (Homo sapiens, UniProt P08684); assay: Inhibition of CYP3A4 (unknown origin); format: ADME
Cytochrome P450 3A4, sequence (P08684 whole entry): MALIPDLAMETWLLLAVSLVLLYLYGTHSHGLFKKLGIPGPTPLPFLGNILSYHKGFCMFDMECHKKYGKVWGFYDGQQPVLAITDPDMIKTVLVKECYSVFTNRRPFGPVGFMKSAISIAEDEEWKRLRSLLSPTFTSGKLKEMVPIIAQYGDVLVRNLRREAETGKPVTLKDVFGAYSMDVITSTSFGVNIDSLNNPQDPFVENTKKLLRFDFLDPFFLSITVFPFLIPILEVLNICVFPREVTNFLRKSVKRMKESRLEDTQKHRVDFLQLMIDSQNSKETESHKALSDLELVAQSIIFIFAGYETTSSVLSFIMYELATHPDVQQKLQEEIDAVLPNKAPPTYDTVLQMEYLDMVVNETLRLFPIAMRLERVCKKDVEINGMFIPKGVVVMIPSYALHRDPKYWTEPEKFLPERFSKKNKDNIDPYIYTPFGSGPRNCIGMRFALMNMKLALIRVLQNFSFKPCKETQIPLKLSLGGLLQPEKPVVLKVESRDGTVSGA

Cytochrome P450 2C9 = Cytochrome P450 2C9 (Homo sapiens, UniProt P11712); assay: Inhibition of CYP2C9 (unknown origin); format: ADME
Cytochrome P450 2C9, sequence (P11712 whole entry): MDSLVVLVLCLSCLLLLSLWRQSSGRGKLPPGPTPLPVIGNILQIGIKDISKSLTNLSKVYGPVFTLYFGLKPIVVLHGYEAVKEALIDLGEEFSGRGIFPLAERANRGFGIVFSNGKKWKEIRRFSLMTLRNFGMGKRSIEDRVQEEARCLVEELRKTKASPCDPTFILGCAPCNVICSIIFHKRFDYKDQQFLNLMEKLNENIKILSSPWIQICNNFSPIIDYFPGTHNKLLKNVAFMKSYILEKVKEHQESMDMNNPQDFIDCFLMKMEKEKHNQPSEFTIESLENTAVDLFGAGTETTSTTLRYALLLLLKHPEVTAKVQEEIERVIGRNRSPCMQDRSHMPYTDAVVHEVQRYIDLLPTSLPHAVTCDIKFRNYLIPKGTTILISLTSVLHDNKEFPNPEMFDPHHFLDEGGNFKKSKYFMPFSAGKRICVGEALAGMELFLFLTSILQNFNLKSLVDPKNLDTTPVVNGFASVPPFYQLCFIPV

Cytochrome P450 2D6 = Cytochrome P450 2D6 (Homo sapiens, UniProt P10635); assay: Inhibition of CYP2D6 (unknown origin); format: ADME
Cytochrome P450 2D6, sequence (P10635 whole entry): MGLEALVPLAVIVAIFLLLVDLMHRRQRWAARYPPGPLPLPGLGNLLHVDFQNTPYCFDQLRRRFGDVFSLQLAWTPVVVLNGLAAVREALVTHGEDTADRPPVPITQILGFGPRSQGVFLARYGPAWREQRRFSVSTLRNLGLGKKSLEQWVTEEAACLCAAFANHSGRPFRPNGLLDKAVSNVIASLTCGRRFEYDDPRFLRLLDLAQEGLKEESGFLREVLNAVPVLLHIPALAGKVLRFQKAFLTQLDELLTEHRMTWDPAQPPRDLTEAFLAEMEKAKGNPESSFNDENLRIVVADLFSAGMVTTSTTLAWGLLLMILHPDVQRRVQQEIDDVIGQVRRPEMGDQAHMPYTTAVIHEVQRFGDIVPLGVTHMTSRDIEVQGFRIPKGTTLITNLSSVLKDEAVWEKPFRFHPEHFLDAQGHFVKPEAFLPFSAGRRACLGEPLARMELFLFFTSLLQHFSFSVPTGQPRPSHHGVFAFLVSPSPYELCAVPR

[6] = Fraction unbound in rhesus monkey plasma at […] incubated for 4 hrs by equilibrium dialysis and LC/MS method; format: ADME, cell-free, Macaca mulatta
[7] = Intrinsic clearance in rhesus monkey liver microsomes at […] incubated for 10 mins before NADPH addition by LC/MS method; format: ADME, Macaca mulatta; conditions: read-out: CLH
[8] = Oral bioavailability in rhesus monkey at 1 mg/kg by LC-MS/MS method; format: ADME, organism-based, Macaca mulatta; conditions: in vivo
Rhesus monkey = assay: Dose normalized AUC in rhesus monkey at 1 mg/kg, po or 0.5 mg/kg, iv by LC-MS/MS method; format: ADME, organism-based, Macaca mulatta; conditions: in vivo
[9] = Plasma clearance in rhesus monkey at 1 mg/kg, po or 0.5 mg/kg, iv by LC-MS/MS method; format: ADME, organism-based, Macaca mulatta
[10] = biological target: T3, Cytochrome P450 11B2, mitochondrial (Rattus norvegicus, UniProt P30099); assay: Inhibition of rat CYP11B2 expressed in V79 cells incubated for 1 hr before 11-deoxycorticosterone substrate addition by HTRF-based assay; format: cell-based; conditions: v79, 1 h
T3 sequence (P30099 whole entry): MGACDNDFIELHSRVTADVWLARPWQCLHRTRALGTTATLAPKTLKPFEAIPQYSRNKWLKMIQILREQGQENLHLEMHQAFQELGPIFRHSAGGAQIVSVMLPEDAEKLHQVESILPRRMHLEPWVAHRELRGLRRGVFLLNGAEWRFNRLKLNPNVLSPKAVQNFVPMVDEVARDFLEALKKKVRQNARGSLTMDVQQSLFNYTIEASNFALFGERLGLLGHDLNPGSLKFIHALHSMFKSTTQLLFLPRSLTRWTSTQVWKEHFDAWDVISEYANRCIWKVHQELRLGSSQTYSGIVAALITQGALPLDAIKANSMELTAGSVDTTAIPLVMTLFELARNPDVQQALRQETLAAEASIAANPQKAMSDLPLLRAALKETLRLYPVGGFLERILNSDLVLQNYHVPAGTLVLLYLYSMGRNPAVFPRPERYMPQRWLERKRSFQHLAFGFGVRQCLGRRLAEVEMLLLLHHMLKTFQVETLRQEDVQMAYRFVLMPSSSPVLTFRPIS

Row | IC50 [1] [µM] | fraction unbound at 4 h [2] | CLint scaled [3] [mL/min/kg] | bioavailability [4] [%] | AUC/dose (Rattus norvegicus) [µM·kg·h/mg] | clearance [5] [mL/min/kg] | IC50 (Steroid 21-hydroxylase) [µM] | IC50 (Cytochrome P450 3A4) [µM] | inhibition (INH) (Cytochrome P450 2C9) | inhibition (INH) (Cytochrome P450 2D6) | fraction unbound at 4 h [6] | CLint scaled [7] [mL/min/kg] | bioavailability [8] [%] | AUC/dose (Rhesus monkey) [µM·kg·h/mg] | clearance [9] [mL/min/kg] | inhibition (INH) [10] | SMILES
1 | > 10 | 0.13 | < 20 | 76 | 4.32 | 10 | > 10 | > 50 | Not Active | Not Active | 0.07 | 22 | 15 | 1.53 | 5 | Not Active | CC(C)(O)c1cncc(-c2nc3ccc(F)cc3n2C2CC2)c1 [MSD-CYP11B2]
2 | > 10 | 0.14 | < 20 | 86 | 2.1 | 37 | > 10 | > 50 | Not Active | Not Active | 0.23 | < 20 | 53 | 3.07 | 10 | Not Active | Fc1cncc(-c2nc3cc(F)c(F)cc3n2C2CC2)c1
